Laboratory results as given in ChEMBL document CHEMBL2311408, “Inhibition of norovirus 3CL protease by bisulfite adducts of transition state inhibitors” (Bioorg Med Chem Lett, 2013).

Legend:
[1] = Cytotoxicity against human HG23 cells up to 320 uM; type: cell-based
Norovirus = assay: Antiviral activity against Norovirus infected in human HG23 cells; type: functional; details: read-out: ED50 (the source's name)
How it was run: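 Norovirus replicon-bearing cells, with inhibition of viral replication reported as ED50 in μM.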

[2] = Inhibition of Norovirus recombinant 3CL protease using Edans-EPDFHLQGPEDLAK-Dabcyl as substrate for 30 mins by fluorometry
[3] = Stability of the compound in buffer solution at pH 7.4 assessed as formation of aldehyde form of compound within 1 hr; type: physicochemical; details: pH 7.4, 1 h
How it was run: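 The bisulfite adduct was placed in buffer solution at pH 7.4. Over about one hour, it was followed for dissociation to the free aldehyde and for hydration of that aldehyde.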

[4] = Aqueous stability of the compound in DMSO/water after 24 hrs by Mass spectrometry; type: physicochemical
How it was run: (§1)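 The bisulfite adduct was placed in water. The species present (intact bisulfite adduct or hydrated aldehyde) were examined after 5 min of exposure and again after 24 h.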

[5] = Aqueous stability of the compound assessed as compound hydration in DMSO/water after 5 mins by Mass spectrometry; type: physicochemical; how it was run: as §1

Structure (SMILES)	Activity [1]	EC50 (Norovirus) [nM]	IC50 [2] [nM]	Stability [3]	Stability [4]	Stability [5]
CCCC[C@H](NC(=O)OCc1ccccc1)C(=O)N[C@@H](CC1CCNC1=O)C(O)S(=O)(=O)[O-].[Na+] (stereo partly specified)	Non-toxic	1300	–	–	–	–
CC(C)C[C@H](NC(=O)OCCc1ccccc1)C(=O)N[C@H](C=O)CC1CCNC1=O (stereo partly specified)	Non-toxic	1100	1900	–	–	–
CC(C)C[C@H](NC(=O)OCc1ccc(F)cc1)C(=O)N[C@H](C=O)CC1CCNC1=O (stereo partly specified)	Non-toxic	500	1800	–	–	–
CC(C)C[C@H](NC(=O)OCCC1CCCCC1)C(=O)N[C@@H](CC1CCNC1=O)C(O)S(=O)(=O)[O-].[Na+] (stereo partly specified)	Toxic	300	–	–	–	–
CCCC[C@H](NC(=O)OCc1ccccc1)C(=O)N[C@H](C=O)CC1CCNC1=O (stereo partly specified)	Non-toxic	1200	4500	–	–	–
CCC[C@H](NC(=O)OCc1ccccc1)C(=O)N[C@H](C=O)CC1CCNC1=O (stereo partly specified)	Non-toxic	2300	6100	–	–	–
CC(C)C[C@H](NC(=O)OCc1ccccc1)C(=O)N[C@@H](CC1CCNC1=O)C(O)S(=O)(=O)[O-].[Na+] (stereo partly specified)	Non-toxic	300	–	Stable	Stable	–
O=C[C@H](CC1CCNC1=O)NC(=O)[C@H](CC1CCCCC1)NC(=O)OCc1ccccc1 (stereo partly specified)	Non-toxic	50	500	–	–	–
CC(C)C[C@H](NC(=O)OCc1cccc(F)c1)C(=O)N[C@H](C=O)CC1CCNC1=O (stereo partly specified)	Non-toxic	300	700	–	–	–
CC(C)C[C@H](NC(=O)OCCc1ccccc1)C(=O)N[C@@H](CC1CCNC1=O)C(O)S(=O)(=O)[O-].[Na+] (stereo partly specified)	Non-toxic	1000	–	–	–	–
O=C(N[C@@H](CC1CCCCC1)C(=O)N[C@@H](CC1CCNC1=O)C(O)S(=O)(=O)[O-])OCc1ccccc1.[Na+] (stereo partly specified)	Non-toxic	60	–	–	–	–
CCC[C@H](NC(=O)OCc1ccccc1)C(=O)N[C@@H](CC1CCNC1=O)C(O)S(=O)(=O)[O-].[Na+] (stereo partly specified)	Non-toxic	1500	–	–	–	–
CC(C)C[C@H](NC(=O)OCc1ccccc1)C(=O)N[C@H](C=O)CC1CCNC1=O (stereo partly specified)	Non-toxic	200	600	–	–	Unstable
O=C[C@H](CC1CCNC1=O)NC(=O)[C@H](Cc1ccccc1)NC(=O)OCc1ccccc1 (stereo partly specified)	Non-toxic	1800	5100	–	–	–
O=C(N[C@@H](Cc1ccccc1)C(=O)N[C@@H](CC1CCNC1=O)C(O)S(=O)(=O)[O-])OCc1ccccc1.[Na+] (stereo partly specified)	Non-toxic	1100	–	–	–	–
CC(C)C[C@H](NC(=O)OCc1ccc(F)cc1)C(=O)N[C@@H](CC1CCNC1=O)C(O)S(=O)(=O)[O-].[Na+] (stereo partly specified)	Non-toxic	400	–	–	–	–
CCOC(=O)N[C@@H](C)C(=O)N[C@@H](CC1CCNC1=O)C(O)(C(=O)NC1CC1)S(=O)(=O)[O-].[Na+] (stereo partly specified)	Non-toxic	800	5300	–	–	–
CC(C)C[C@H](NC(=O)OCCC1CCCCC1)C(=O)N[C@H](C=O)CC1CCNC1=O (stereo partly specified)	Toxic	300	600	–	–	–
CC(C)C[C@H](NC(=O)OCc1cccc(F)c1)C(=O)N[C@@H](CC1CCNC1=O)C(O)S(=O)(=O)[O-].[Na+] (stereo partly specified)	Non-toxic	200	–	–	–	–
